Measurements published in article PMC3966493 (Chemistry & biology, 2013).
Ends that are not written are not given here. * marks the point of attachment. FITC = O=C1OC2(c3ccc(O)cc3Oc3cc(O)ccc32)c2ccc(NC(=S)*)cc21

How the values were obtained:
EphA4 LBD [1] = target: T1, EphA4 LBD (Homo sapiens, UniProt P54764); assay: Fluorescence polarization assay; format: binding; conditions: 5 µM FITC-KYL, 2 µM EphA4 LBD
Outline: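 Human EphA4 LBD (residues 29–209), His-tag purified from E. coli Rosetta-gami (DE3), at 2 µM final, was preincubated 10 min at room temperature with varying test compound in PBS pH 7.2. N-terminally FITC-labelled KYL peptide (5 µM final) was added. After 30 min at room temperature, polarization (mP) was read at ex/em 480/535 nm. Unlabelled KYL served as positive control, DMSO as negative.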

EphA4 LBD [2] = target: T1, EphA4 LBD; assay: Protein NMR 2D [15N,1H]-HSQC chemical shift perturbation / titration; format: binding; conditions: for binding of individual side-chain fragments by 2D HSQC: perturbations observable only at higher ligand concentrations (3 mM)
Outline: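 15N-labelled EphA4 LBD (M9 medium with (15NH4)2SO4) at 50 µM was used. 2D [15N,1H]-HSQC spectra (32 scans, 2,048 × 128 complex points, 300 K) were recorded with and without test compound. Shifts were computed as Δδ = √[(Δ1H)² + (0.17·Δ15N)²]. For Kd, compound was titrated stepwise and Δδ was fitted to a quadratic binding equation.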

[3] = target: human EphA4 ligand-binding domain (residues 29-209) (human, UniProt P54764 29-209); assay: fluorescence polarisation
human EphA4 ligand-binding domain (residues 29-209), sequence (P54764 29-209): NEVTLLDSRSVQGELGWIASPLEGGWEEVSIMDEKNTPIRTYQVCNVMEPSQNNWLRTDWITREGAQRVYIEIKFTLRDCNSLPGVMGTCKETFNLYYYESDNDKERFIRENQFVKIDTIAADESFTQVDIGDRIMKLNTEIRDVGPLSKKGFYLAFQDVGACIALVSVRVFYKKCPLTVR

T1 sequence (P54764 29-209): as above

Question: What does the source list for KYLP?
Answer: IC50 by FPA (EphA4 LBD [1]): inactive; binding by 2D [15N,1H]-HSQC chemical shift perturbation (EphA4 LBD [2]; 50 µM EphA4 LBD, 100 µM compound): inactive

Question: How did the “binding of individual side-chain fragments by 2D HSQC” value (EphA4 LBD [2]) turn out when Cc1c[nH]c2ccccc12 [3-methylindole] was run?
Answer: Its value is “weak binding affinities”.

Question: Cc1ccc(Cl)cc1 [4-chlorotoluene] was tested. Which “binding of individual side-chain fragments by 2D HSQC” value (EphA4 LBD [2]) did it give?
Answer: Its value is “weak binding affinities”.

Question: Does {FITC}-KYLPYWPVLSSL [FITC-labeled KYL peptide] bind [3]?
Answer: Result: binds
